Data as given in publication PMC7299768 (Journal of controlled release : official journal of the …, 2020).

Legend:
[1] = Pharmacokinetics and tissue bio-distribution after single oral administration; assay type: in vivo, C57BL/6J mice; conditions: for Level in most of the blood samples: after oral free-6-S or 6-S-NL 5 mg/kg
Procedure, shortened: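 Single oral gavage of 5 mg/kg to fasted (4 h) female C57BL/6J mice, as free test compound in 0.5% CMC-Na/PBS or as lipid nanoparticles in PBS. Sparse sampling, 3 mice/time point: blood (K₂EDTA) 5 min–8 h; stomach, small intestine, colon, liver and kidney 15 min–8 h. Acetonitrile precipitation, LC-MS/MS (MRM) of parent and metabolites. Cmax and Tmax observed; T1/2 = ln2/k.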

Drug loading efficiency = assay type: physicochemical; conditions: (encapsulated drug/total drug) x100%; natural lipid NPs
Procedure, shortened: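 Loading into natural-lipid nanoparticles measured by dialysis in 10 K MWCO mini devices pre-equilibrated with release medium (3% MeOH, 0.1% Polysorbate 80 in PBS, pH 7.4). Entrapped drug is apical minus basal concentration; free drug is basal concentration. Quantified by HPLC-UV (C18 column, 282 nm). Efficiency = encapsulated/total drug ×100%, from three batches.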

[2] = cited from earlier work
inflamed Raw 264.7 cells = experiment: In vitro anti-inflammation assay; assay type: cell-based; conditions: 1.0 μg/mL; for IL-1β gene expression / IL-6 gene expression / IL-10 gene expression / TNF-α gene expression: LPS-inflamed Raw 264.7 cells, RT-PCR; for Anti-inflammatory activities compared with 6-shogaol: inflamed Raw 264.7 cells
wounded Caco-2 BBE cells = experiment: In vitro wound-healing assay; assay type: cell-based; conditions: 0.6 mL of 1.0 μg/mL solution; ECIS
Procedure, shortened: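 Caco-2 BBE cells were grown on ECIS 8W1E electrode plates in humidified 5% CO₂. At confluence, medium with or without test compound (1.0 μg/mL) or control formulation was added. Monolayers were wounded by a 30 s pulse (40 kHz, 4.5 V), and recovery was followed as impedance, with resistance measured at 500 Hz and 1 V.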

[3] = oral 5 mg/kg, compared to the 6-S-NL group

| Tmax of 6-shogaol in the colon ([1]; oral 5 mg/kg) | M13 concentrations in the small intestine, comparison ([1]; oral 5 mg/kg, compared to 6-S-NL) | AUC values of M2 and M13 in liver and kidney tissues, comparison [1, 3] | Exposure (AUC) of 6-shogaol in stomach and small intestine tissues, comparison [1, 3] | Drug loading efficiency (Drug loading efficiency) | Level in most of the blood samples [1] | Healing of wounded Caco-2 epithelial monolayers compared with 6-shogaol (wounded Caco-2 BBE cells) | Compound | Effective 6-shogaol concentration in vitro [2] | IL-1β gene expression (inflamed Raw 264.7 cells) | IL-6 gene expression (inflamed Raw 264.7 cells) | IL-10 gene expression (inflamed Raw 264.7 cells) | TNF-α gene expression (inflamed Raw 264.7 cells) | Anti-inflammatory activities compared with 6-shogaol (inflamed Raw 264.7 cells) |
| --- | --- | --- | --- | --- | --- | --- | --- | --- | --- | --- | --- | --- | --- |
| 1.5 h | higher | higher | significantly higher | 89.1 ± 2.6% | – | – | CCCCC/C=C/C(=O)CCc1ccc(O)c(OC)c1 [6-shogaol] | about 1 μg/mL | – | – | – | – | – |
| – | – | – | – | 91.3 ± 3.1% | below the LLOQ | healed significantly faster | CCCCCC(CC(=O)CCc1ccc(O)c(OC)c1)SC[C@H](N)C(=O)O (stereo partly shown) [M2] | – | down-regulate | down-regulate | up-regulate | down-regulate | higher |
| – | – | – | – | 83.3 ± 1.9% | below the LLOQ | healed significantly faster | CCCCCC(CC(=O)CCc1ccc(O)c(OC)c1)SC[C@H](NC(=O)CC[C@H](N)C(=O)O)C(=O)NCC(=O)O (stereo partly shown) [M13] | – | down-regulate | down-regulate | up-regulate | down-regulate | higher |
